Laboratory results from ChEMBL document CHEMBL1938301, “Cyclohexane 1,3-diones and their inhibition of mutant SOD1-dependent protein aggregation and toxicity in PC12 cells” (Bioorg Med Chem, 2012).
Calls of active or inactive are those of the source.

Assays:
[1] = Inhibition of SOD1 G93A mutant protein aggregation-mediated cytotoxicity in rat PC12 cells expressing yellow fluorescent protein assessed as increase in cell viability; assay type: cell-based; settings: PC-12
PC-12 [2] = assay: Inhibition of SOD1 G93A mutant protein aggregation-mediated cytotoxicity in rat PC12 cells expressing yellow fluorescent protein assessed as increase in cell viability relative to radicicol; assay type: cell-based; design: concentration or dose not given beside the values
Summary of the method: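 PC12 cells expressing G93A SOD1-YFP; MG132 proteasome inhibition induces cytotoxic mutant SOD1 aggregates. Cell survival measured as protection read-out; efficacy expressed relative to radicicol positive control.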

SH-SY5Y = assay: Cytoprotective activity against MG132-induced cytotoxicity in human SH-SY5Y cells assessed as cell viability at 100 uM pre-treated for 24 hrs before MG132-induction measured after 48 hrs by Calcein-AM-based fluorimetry; assay type: functional
HeLa = assay: Cytoprotective activity against MG132-induced cytotoxicity in human HeLa cells assessed as cell viability at 100 uM pre-treated for 24 hrs before MG132-induction measured after 48 hrs by Calcein-AM-based fluorimetry; assay type: functional
HEK293 = assay: Cytoprotective activity against MG132-induced cytotoxicity in human HEK293 cells assessed as cell viability at 100 uM pre-treated for 24 hrs before MG132-induction measured after 48 hrs by Calcein-AM-based fluorimetry; assay type: functional
Cerebral cortex neuron = assay: Cytoprotective activity against MG132-induced cytotoxicity in rat primary cortical neurons cells assessed as cell viability at 100 uM pre-treated for 24 hrs before MG132-induction measured after 48 hrs by Calcein-AM-based fluorimetry; assay type: functional
Summary of the method: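 Neurons from E18 rat cortex (Sprague-Dawley or Fischer 344), papain-dissociated, plated at 20,000 cells/well on poly-D-lysine, cultured 5 days in Neurobasal/B27 (~90% neurons). Six-point series from 100 μM top in roughly one-third steps, 24 h pre-incubation, then MG132 100 nM final. Viability read 48 h later by Calcein-AM (1 μM, 20 min, RT) fluorescence. Active if ≥5 SD above MG132 controls.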

PC-12 [3] = assay: Cytoprotective activity against MG132-induced cytotoxicity in rat PC12 cells assessed as cell viability at 100 uM pre-treated for 24 hrs before MG132-induction measured after 48 hrs by Calcein-AM-based fluorimetry; assay type: functional

Compound | EC50 [1] | Efficacy (PC-12 [2]) | other results
CCCCCc1ccc(C2CC(=O)CC(=O)C2)cc1 | 2010 nM | 100% | 
O=C1CC(=O)CC(c2ccccc2Oc2ccc(F)cc2)C1 | 1160 nM | 100% | 
CC(C)(C)OC(=O)N1CCN(c2ccc(C3CC(=O)CC(=O)C3)cc2)CC1 | 8290 nM | 100% | 
CC(Oc1cc(Cl)cc(Cl)c1)C1CC(=O)CC(=O)C1 (racemic) | 1410 nM | 100% | 
CC1(COc2ccccc2)CC(=O)CC(=O)C1 | 6280 nM | 100% | 
O=C1CC(=O)CC(c2cc(F)cc(F)c2)C1 | 8200 nM | 100% | 
O=C1CC(=O)CC(c2ccc(C(F)(F)F)cc2)C1 | 8300 nM | 100% | 
O=C1CC(=O)CC(c2cc(-c3cccc(Cl)c3)cc(C(F)(F)F)c2)C1 | 1560 nM | 100% | 
O=C1CC(=O)CC(c2ccc(C(F)(F)F)cc2C(F)(F)F)C1 | 2560 nM | 100% | 
O=C1CC(=O)CC(COc2ccccc2)C1 | > 32000 nM | 100% | 
O=C1CC(=O)CC(c2cccc(-c3ccccc3)c2)C1 | 1230 nM | 100% | 
CCc1ccc(C2CC(=O)CC(=O)C2)cc1 | 2220 nM | 100% | 
O=C1CC(=O)CC(c2c(Cl)cc(Cl)cc2Cl)C1 | 7010 nM | 100% | 
O=C1CC(=O)CC(c2cc(Cl)cc(-c3ccccc3)c2)C1 | 1100 nM | 100% | 
O=C1CC(=O)N(CCc2ccccc2)C(=O)N1CCc1ccccc1 |  | 100% | Activity (SH-SY5Y): Active; Activity (HeLa): Active; Activity (HEK293): Active; Activity (Cerebral cortex neuron): Active; Activity (PC-12 [3]): Active
O=c1cc(COc2cc(Cl)cc(Cl)c2)[nH][nH]1 |  |  | Activity (SH-SY5Y): Active; Activity (HeLa): Active; Activity (HEK293): Active; Activity (Cerebral cortex neuron): Active; Activity (PC-12 [3]): Active
O=C1CC(=O)CC(c2c(F)cccc2F)C1 | > 32000 nM | 100% | 
Cc1cccc(C)c1C1CC(=O)CC(=O)C1 | 2700 nM | 100% | 

Compound | EC50 [1] | Efficacy (PC-12 [2]) | other results
O=C1CC(=O)CC(CC(c2ccccc2)c2ccccc2)C1 | 3430 nM | 100% | 
O=C1CC(=O)CC(c2ccc(F)cc2F)C1 | > 32000 nM | 100% | 
O=C1CC(=O)CC(c2ccc(OCCOc3ccccc3)cc2)C1 | 1560 nM | 100% | 
CC(C)c1cccc(C2CC(=O)CC(=O)C2)c1 | 1580 nM | 100% | 
O=C1CC(=O)CC(c2cccc(-c3cc(C(F)(F)F)cc(C(F)(F)F)c3)c2)C1 | 2150 nM | 100% | 
CCc1ccccc1C1CC(=O)CC(=O)C1 | 3160 nM | 100% | 
CC(C)(C)c1ccc(C2CC(=O)CC(=O)C2)cc1 | 9930 nM | 100% | 
CCCc1ccc(C2CC(=O)CC(=O)C2)cc1 | 2220 nM | 100% | 
O=C1CC(=O)CC(c2ccccc2F)C1 | > 32000 nM | 100% | 
O=C1CC(=O)CC(c2cccc(-c3ccc(Cl)cc3)c2)C1 | 3510 nM | 100% | 
O=C1CC(=O)CC(c2cccc(Oc3cc(Cl)cc(Cl)c3)c2)C1 | 6660 nM | 100% | 
CCCCc1ccc(C2CC(=O)CC(=O)C2)cc1 | 2710 nM | 100% | 
Cc1cccc(C2CC(=O)CC(=O)C2)c1 | 4810 nM | 100% | 
Cc1cc(C)cc(CC2CC(=O)CC(=O)C2)c1 | 900 nM | 100% | 
O=C1CC(=O)CC(c2cccc(Br)c2)C1 | 28700 nM | 100% | 
O=C1CC(=O)CC(c2cccc(Oc3ccc(Cl)cc3)c2)C1 | 2180 nM | 100% | 
O=C1CC(=O)CC(c2ccc(OCCCc3ccccc3)cc2)C1 | 1300 nM | 100% | 
O=C1CC(=O)CC(c2ccc(OCc3ccccc3)cc2)C1 | > 32000 nM | 100% | 
